In ChEMBL document CHEMBL2046302, “Fused tricyclic indoles as S1P₁ agonists with robust efficacy in animal models of autoimmune disease” (Bioorg Med Chem Lett, 2012):

How the values were obtained:
[1] = target: T1, Sphingosine 1-phosphate receptor 1 (Homo sapiens, UniProt P21453); assay: Agonist activity against human S1P1 assessed as accumulation of cAMP by HTRF assay; format: functional
Summary of the method: (§1)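 Agonist EC50 was read from a cAMP HTRF assay run on human, rat and mouse S1P1. Response was scaled against S1P, and values are the mean of three or more replicates.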

[2] = target: Sphingosine 1-phosphate receptor 2 (Homo sapiens, UniProt O95136); assay: Agonist activity against human S1P2 by beta arrestin recruitment assay; format: functional
Summary of the method: (§2)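 Agonist EC50 at human S1P1 through S1P5 was measured by β-arrestin recruitment. Values are the mean of three or more replicates.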

[3] = target: Sphingosine 1-phosphate receptor 1 (Rattus norvegicus, UniProt P48303); assay: Agonist activity against rat S1P1 assessed as accumulation of cAMP by HTRF assay; format: functional; summary of the method: as §1
[4] = target: Sphingosine 1-phosphate receptor 1 (Mus musculus, UniProt O08530); assay: Agonist activity against mouse S1P1 assessed as accumulation of cAMP by HTRF assay; format: functional; summary of the method: as §1
[5] = target: T1, Sphingosine 1-phosphate receptor 1; assay: Agonist activity against human S1P1 by beta arrestin recruitment assay; format: functional; summary of the method: as §2
[6] = target: Sphingosine 1-phosphate receptor 3 (Homo sapiens, UniProt Q99500); assay: Agonist activity against human S1P3 by beta arrestin recruitment assay; format: functional; summary of the method: as §2
[7] = target: T2, Sphingosine 1-phosphate receptor 4 (Homo sapiens, UniProt O95977); assay: Agonist activity against human S1P4 by beta arrestin recruitment assay; format: functional; summary of the method: as §2
T2 sequence (O95977 whole entry): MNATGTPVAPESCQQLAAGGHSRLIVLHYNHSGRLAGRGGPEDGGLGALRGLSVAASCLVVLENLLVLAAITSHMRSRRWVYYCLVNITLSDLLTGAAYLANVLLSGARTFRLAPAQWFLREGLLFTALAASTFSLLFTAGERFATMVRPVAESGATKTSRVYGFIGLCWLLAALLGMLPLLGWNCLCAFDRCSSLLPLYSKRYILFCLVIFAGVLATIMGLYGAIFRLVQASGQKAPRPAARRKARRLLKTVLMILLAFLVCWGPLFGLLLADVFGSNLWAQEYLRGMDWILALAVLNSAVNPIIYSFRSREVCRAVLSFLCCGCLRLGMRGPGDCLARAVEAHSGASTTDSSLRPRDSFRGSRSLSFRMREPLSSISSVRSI

[8] = target: Sphingosine 1-phosphate receptor 5 (Homo sapiens, UniProt Q9H228); assay: Agonist activity against human S1P5 by beta arrestin recruitment assay; format: functional; summary of the method: as §2
[9] = Half life in mouse liver microsome; format: ADME; conditions: liver microsomes
[10] = Half life in rat liver microsome; format: ADME; conditions: liver microsomes
[11] = Half life in human liver microsome; format: ADME; conditions: liver microsomes
[12] = Clearance in Sprague-Dawley rat at 2 mg/kg, iv and 3 mg/kg, po; format: ADME, organism-based; conditions: in vivo
Summary of the method: (§3)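 Male Sprague–Dawley rats received 2.0 mg/kg IV in 100% PEG400 and 3.0 mg/kg PO in 0.5% methyl cellulose. Clearance, Vss, terminal half-life, Cmax, AUClast and oral bioavailability were derived from plasma levels.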

[13] = Cmax in Sprague-Dawley rat in Sprague-Dawley rat at 2 mg/kg, iv and 3 mg/kg, po; format: ADME, organism-based; conditions: in vivo; summary of the method: as §3
[14] = Volume of distribution at steady state in Sprague-Dawley rat at 2 mg/kg, iv and 3 mg/kg, po; format: ADME, organism-based; conditions: in vivo, read-out: Vdss; summary of the method: as §3
[15] = Terminal half life in Sprague-Dawley rat at 2 mg/kg, iv and 3 mg/kg, po; format: ADME, organism-based; conditions: in vivo, read-out: beta t1/2 (converted); summary of the method: as §3
[16] = AUClast in Sprague-Dawley rat in Sprague-Dawley rat at 2 mg/kg, iv and 3 mg/kg, po; format: ADME, organism-based; conditions: plasma; summary of the method: as §3
[17] = Oral bioavailability in Sprague-Dawley rat at 3 mg/kg; format: ADME, organism-based; conditions: in vivo; summary of the method: as §3

Chain of Sphingosine 1-phosphate receptor 3 (Q99500 whole entry): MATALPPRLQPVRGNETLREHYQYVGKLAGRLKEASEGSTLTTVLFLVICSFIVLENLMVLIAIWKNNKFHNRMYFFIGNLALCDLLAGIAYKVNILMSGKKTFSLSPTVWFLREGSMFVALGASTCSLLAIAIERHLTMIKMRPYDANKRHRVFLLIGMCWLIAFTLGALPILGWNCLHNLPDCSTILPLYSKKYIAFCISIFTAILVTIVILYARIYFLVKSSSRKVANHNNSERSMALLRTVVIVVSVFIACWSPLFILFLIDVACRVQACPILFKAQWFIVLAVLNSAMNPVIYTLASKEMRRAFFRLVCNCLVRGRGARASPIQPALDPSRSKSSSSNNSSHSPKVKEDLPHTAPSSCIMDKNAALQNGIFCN
Chain of Sphingosine 1-phosphate receptor 5 (Q9H228 whole entry): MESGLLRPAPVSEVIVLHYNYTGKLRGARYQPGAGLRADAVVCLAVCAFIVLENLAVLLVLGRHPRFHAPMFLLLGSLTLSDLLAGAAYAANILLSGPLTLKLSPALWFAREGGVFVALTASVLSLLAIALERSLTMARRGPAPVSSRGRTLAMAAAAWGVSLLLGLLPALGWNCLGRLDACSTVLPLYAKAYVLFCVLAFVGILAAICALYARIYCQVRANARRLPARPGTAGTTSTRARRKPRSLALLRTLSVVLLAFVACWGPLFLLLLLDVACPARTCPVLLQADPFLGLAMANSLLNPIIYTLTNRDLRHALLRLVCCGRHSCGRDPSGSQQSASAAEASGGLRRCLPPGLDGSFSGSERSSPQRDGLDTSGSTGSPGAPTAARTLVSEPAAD
Chain of Sphingosine 1-phosphate receptor 1 (Rattus norvegicus, UniProt P48303) (P48303 whole entry): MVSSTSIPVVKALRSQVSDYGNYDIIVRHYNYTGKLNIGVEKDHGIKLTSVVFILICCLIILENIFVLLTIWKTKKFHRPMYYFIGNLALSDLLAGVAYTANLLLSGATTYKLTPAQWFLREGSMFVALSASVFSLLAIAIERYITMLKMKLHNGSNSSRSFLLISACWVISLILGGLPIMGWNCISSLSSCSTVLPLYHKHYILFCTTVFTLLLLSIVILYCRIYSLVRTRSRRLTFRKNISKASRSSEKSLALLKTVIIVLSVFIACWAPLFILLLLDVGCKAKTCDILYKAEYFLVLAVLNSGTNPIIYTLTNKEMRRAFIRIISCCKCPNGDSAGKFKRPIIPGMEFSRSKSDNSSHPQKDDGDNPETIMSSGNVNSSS
Chain of Sphingosine 1-phosphate receptor 2 (O95136 whole entry): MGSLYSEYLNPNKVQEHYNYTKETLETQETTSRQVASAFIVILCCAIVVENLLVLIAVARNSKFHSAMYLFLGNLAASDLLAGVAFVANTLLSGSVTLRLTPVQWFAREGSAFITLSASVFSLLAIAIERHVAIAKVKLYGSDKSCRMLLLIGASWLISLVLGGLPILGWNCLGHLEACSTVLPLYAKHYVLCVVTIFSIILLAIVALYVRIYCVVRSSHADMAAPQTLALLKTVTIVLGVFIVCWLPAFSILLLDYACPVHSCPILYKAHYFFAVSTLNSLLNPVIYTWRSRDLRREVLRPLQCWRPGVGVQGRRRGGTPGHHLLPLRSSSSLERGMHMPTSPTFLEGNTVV
T1 sequence (P21453 whole entry): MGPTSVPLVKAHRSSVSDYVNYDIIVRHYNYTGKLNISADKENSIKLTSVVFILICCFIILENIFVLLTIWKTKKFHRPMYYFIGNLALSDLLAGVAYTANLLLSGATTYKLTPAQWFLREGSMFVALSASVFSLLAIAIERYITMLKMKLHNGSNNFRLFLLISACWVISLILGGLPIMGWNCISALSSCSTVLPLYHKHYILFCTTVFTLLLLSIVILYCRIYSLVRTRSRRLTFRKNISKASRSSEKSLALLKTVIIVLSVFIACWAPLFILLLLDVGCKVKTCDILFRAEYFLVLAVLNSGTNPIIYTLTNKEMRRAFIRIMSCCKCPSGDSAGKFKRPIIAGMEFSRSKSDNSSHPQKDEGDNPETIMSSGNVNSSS
Chain of Sphingosine 1-phosphate receptor 1 (Mus musculus, UniProt O08530) (O08530 whole entry): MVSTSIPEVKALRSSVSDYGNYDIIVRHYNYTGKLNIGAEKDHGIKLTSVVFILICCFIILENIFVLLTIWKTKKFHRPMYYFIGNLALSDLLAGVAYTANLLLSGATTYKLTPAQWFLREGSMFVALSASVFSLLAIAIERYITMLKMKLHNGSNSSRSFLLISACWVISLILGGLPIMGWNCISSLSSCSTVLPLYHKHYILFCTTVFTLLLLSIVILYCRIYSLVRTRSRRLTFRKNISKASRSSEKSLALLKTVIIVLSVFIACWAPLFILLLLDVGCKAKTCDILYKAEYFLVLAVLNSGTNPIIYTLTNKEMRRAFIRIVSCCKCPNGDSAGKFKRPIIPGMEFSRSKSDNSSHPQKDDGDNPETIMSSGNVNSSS

Row | SMILES | EC50 [1] | EC50 [2] | EC50 [3] | EC50 [4] | EC50 [5] | EC50 [6] | EC50 [7] | EC50 [8] | other results
1 | COc1cc(C#N)cc(-c2nc(-c3ccc4[nH]c5c(c4c3)CCC5CC(=O)O)no2)c1 (racemic) | 157 nM |  |  |  |  |  |  |  | 
2 | CC(C)Oc1ccc(-c2nc(-c3ccc4[nH]c5c(c4c3)CCC5CC(=O)O)no2)cc1C#N (racemic) | 7.5 nM |  |  |  |  |  |  |  | 
3 | N#Cc1cc(-c2nc(-c3ccc4c(c3)cc3n4CCC3CC(=O)O)no2)ccc1OC(F)(F)F (racemic) | 0.59 nM |  |  |  |  |  |  |  | 
4 | N#Cc1cc(OC(F)(F)F)cc(-c2nc(-c3ccc4c(c3)cc3n4CCC3CC(=O)O)no2)c1 (stereo in doubt; 23a) | 0.76 nM | > 100000 nM | 3.4 nM | 5.5 nM | 123 nM | > 100000 nM | > 100000 nM | 289 nM | 
5 | COc1cc(C#N)cc(-c2nc(-c3ccc4c(c3)cc3n4CCC3CC(=O)O)no2)c1 (racemic) | 4.6 nM |  |  |  |  |  |  |  | 
6 | N#Cc1cc(OC(F)(F)F)cc(-c2nc(-c3ccc4[nH]c5c(c4c3)CCC5CC(=O)O)no2)c1 (single isomer, unassigned) | 0.75 nM | > 100000 nM | 1.8 nM | 2.6 nM | 36 nM | > 100000 nM | 462 nM | 15 nM | half-life [9]: > 1 h; half-life [10]: > 1 h; half-life [11]: > 1 h; clearance [12]: 1.39 mL/min/kg; Cmax [13]: 1400 ng/mL; Vd [14]: 0.734 L/kg; half-life [15]: 5.46 h; AUC(0-t) [16]: 11000 ng·h/mL; bioavailability [17]: 32.5%

Now from value to molecule, other results behind:

Row | EC50 [1] | EC50 [2] | EC50 [3] | EC50 [4] | EC50 [5] | EC50 [6] | EC50 [7] | EC50 [8] | SMILES | other results
7 | 2.1 nM |  |  |  |  |  |  |  | O=C(O)CC1CCn2c1cc1cc(-c3noc(-c4cc(C(F)(F)F)cc(C(F)(F)F)c4)n3)ccc12 (racemic) | 
8 | 1.73 nM | > 100000 nM | 1.4 nM | 8.3 nM | 55 nM | > 100000 nM | 239 nM | 11 nM | N#Cc1cc(OC(F)(F)F)cc(-c2nc(-c3ccc4[nH]c5c(c4c3)CCC5CC(=O)O)no2)c1 (stereo in doubt; 17a) | 
9 | 2.9 nM |  |  |  |  |  |  |  | COc1ccc(-c2nc(-c3ccc4c(c3)cc3n4CCC3CC(=O)O)no2)cc1C#N (racemic) | 
